# In ChEMBL document CHEMBL4513216, “Probing the Open Global Health Chemical Diversity Library for Multistage-Active Starting Points for Next-Generation Antimalarials” (ACS Infect Dis, 2020):
# Assay: Toxicity liver stage against HepG2, at 10uM
# Type: cell-based
# Parameters: test concentration 10 uM, cell line HepG2-A16-CD81EGFP
# Conditions: human, HepG2-A16-CD81EGFP cells; read-out: INHIBITION
# Summary of the method: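 Uninfected HepG2-A16-CD81EGFP cells, 3 × 10^3 per well, 1536-well, plated on prespotted compound at 10 μM final, parasite-free screening media added to match infected plates; puromycin 10 μM positive, DMSO 0.5% negative; run in parallel with 48 h PbLuc assay at 37 °C, 5% CO2; viability by CellTiter-Glo luminescence, normalized to controls.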
row,Structure (SMILES),cytotoxicity at 10 µM
1,CNC(C)Cc1ccccc1Sc1ccc(O)cc1 (configuration not stated),2.73%
2,Cc1c(C(=O)O)sc2nc(Cc3ccccc3)nc(N)c12,-0.924%
3,CN1CCC(N2CCN3C(=O)NC[C@H]3C2)CC1,2.26%
4,CN(C)C(=O)c1cccnc1SCc1ccccc1Cl,3.25%
5,Cc1ccc(C(=O)N2CC(=O)N(Cc3ccco3)CC(O)C2)cc1 (configuration not stated),-0.817%
6,O=C(CCc1nc2cc(Br)cnc2[nH]1)NCc1cccnc1,-0.874%
7,CC(C)c1sc(Br)nc1C(=O)NCc1cccnc1,3.06%
8,CCOC(=O)CCC(=O)N1CCC(CSCc2ccco2)CC1,-10.3%
9,O=C1CCC2(CCCN(C(=O)c3cccnc3)CC2)N1 (configuration not stated),6.56%
10,O=C(Cc1ccsc1)N1CCc2ccc(=O)n(CC3CC3)c2CC1,6.13%
11,CN1C(=O)CC(c2ccccc2)C12CCN(C(=O)c1ccc[nH]1)CC2 (configuration not stated),7.52%
12,COCCN(C)C(=O)c1nc2c(s1)CCCN2C(=O)C1CC1,-143%
13,O=C(Cn1cc(C(=O)O)ccc1=O)NCc1ccc(F)c(Cl)c1,-5.88%
14,CCC1=N[C@@]2(CC[C@@H]3CN(S(=O)(=O)CC)C[C@@H]32)C(=O)N1CC(C)C,-0.0582%
15,Cc1nn(Cn2ccc(C(=O)N3CCOCC3)n2)c(C)c1Cl,-0.112%
16,CCN(CC)Cc1nnc2sc(C(C)Oc3ccccc3)nn12 (configuration not stated),8.35%
17,Cc1nn(C)c2cn(C(C)C(=O)NCc3cccnc3)nc12 (configuration not stated),5.55%
18,Cc1cccnc1C(Cc1ccsc1)NCc1cnc(N(C)C)nc1 (configuration not stated),5.24%
19,CN(CC(=O)Nc1cnn(-c2ccccc2S(C)(=O)=O)c1)C1CC1,0.315%
20,CC(NCCCN1CCCC1=O)c1ccc(F)cc1N(C)C (configuration not stated),-2.78%
21,Cc1ccc(O)c(C(=O)NCCS(=O)(=O)Cc2ccccc2)c1,4.57%
22,CN1CCOC(C(=O)Nc2nnc(Cc3ccc(F)cc3)[nH]2)C1 (configuration not stated),-4.95%
23,Cc1ccc(C2CSCCN2C(=O)c2ccncc2)cc1 (configuration not stated),2.96%

row,Structure (SMILES),cytotoxicity at 10 µM
1,O=C(Nc1cccnc1)NC1(c2cccc(F)c2)CC1,1.41%
2,COc1ccc(NC(=O)CN2CCS(=O)(=O)CC2)cn1,11.8%
3,CC(C)OCCS(=O)(=O)NC1CCN(C2CCCC2)C1 (configuration not stated),1.68%
4,CCc1nnsc1C(=O)N1CCOC(c2nc(C(C)C)n[nH]2)C1 (configuration not stated),1.23%
5,CCN(CC)C(CNC(=O)c1ccc(-n2cncn2)cc1)c1ccsc1 (configuration not stated),-141%
6,CN1CCOC(CNCC(=O)NCCc2ccc(F)cc2)C1 (configuration not stated),1.38%
7,CCc1nc(CC)n(CC(=O)N(CC)CC)n1,3.1%
8,Cc1cc(C2CCCN(C(=O)COc3ccc(F)cc3)C2)n[nH]1 (configuration not stated),3.59%
9,NC(=O)CN(CC(=O)NCc1cccc(Cl)c1)C1CCCC1,-0.979%
10,Cc1nc(-c2cnn(C)c2)sc1C(=O)NCc1cccc(CN(C)C)c1,2.46%
11,CCOCCCC(=O)N1CCN(c2cccc(OC)c2)C(C)C1 (configuration not stated),0.0272%
12,CCNC(=O)CCN1CCCC1c1cccc2c1OCCO2 (configuration not stated),-4%
13,CN(Cc1noc(C(C)(C)C)n1)Cc1ccccc1N1CCCC1,-1.78%
14,CC(=O)N1CCN(C(=O)c2cnc(OC(C)C)c(Cl)c2)CC1,-4.36%
15,COc1ccc2c(c1)CN(CC(=O)NC1CCCC1)CC2,-1.77%
16,O=C(NCCCNC(=O)c1ccc(F)cc1F)c1cccc(O)c1,2.9%
17,Cc1cc(C(=O)Nc2cccn(Cc3ccc(F)cc3)c2=O)on1,5.38%
18,COCCn1cc(NCc2cccc3cn[nH]c23)cn1,-3.31%
19,O=C(Cc1csc(N2CCNC2=O)n1)NC1(c2ccccc2)CCC1,-135%
20,COc1ccc(CC(=O)N2CCC(c3n[nH]c(C4CC4)n3)CC2)cc1,-14.6%
21,Cc1sc2nc(SC(C)c3nc(C(C)C)no3)nc(N)c2c1C (configuration not stated),-2.4%
22,N#Cc1ccc(S(=O)(=O)N2CC(CC(=O)O)c3ccccc32)cc1 (configuration not stated),0.513%
23,CCc1nc(CN2CCCCC2C(N)=O)cs1 (configuration not stated),-7.96%

row,Structure (SMILES),cytotoxicity at 10 µM
1,CN(CCC(F)(F)F)Cc1nc2ccccc2c(=O)[nH]1,-5.61%
2,c1ccc2nc(N3CCCC(Cn4cncn4)C3)cnc2c1 (configuration not stated),5.46%
3,Cc1cccc(CCC(=O)N2CCOCC2c2c(C)n[nH]c2C)c1 (configuration not stated),-13.3%
4,CCN1CC(C(=O)NCc2ccnc(-n3ccnc3C)c2)CC1=O (configuration not stated),-25.5%
5,CC(=O)N1CCCC1c1nnc2n1CCCCC2 (configuration not stated),4.31%
6,CN(C)CC(=O)N1Cc2nc(C(=O)N3CCCN(C)CC3)oc2C1,-105%
7,Cn1c2c(c(=O)n1C)CN(C(=O)c1cnccn1)CCC2,-113%
8,O=C(C1CCOCC1)N1CCc2ncc(CN3CCCCC3)n2CC1,-78.4%
9,Cn1cc(N2CCC3(CCCN(Cc4ccoc4)C3)C2=O)cn1 (configuration not stated),-77%
10,COc1c(C)cc(S(=O)(=O)NCC2CNCCOC2)cc1C (configuration not stated),-3.53%
11,CCCn1nccc1C(=O)N1CCN(C(=O)C2CC2)[C@@H]2CS(=O)(=O)C[C@@H]21,4.05%
12,CCN(CCn1cccn1)Cc1nc(-c2cccc(C)c2)oc1C,0.0489%
13,Cn1nccc1C(=O)N1CCN(C(=O)C2CCC2)[C@@H]2CS(=O)(=O)C[C@@H]21,4.86%
14,Cc1noc([C@@H]2CCCN2C(=O)C2CCN(CC(N)=O)CC2)n1,3.96%
15,Cc1nc(C(C)NCc2cc(O)c3cccc(F)c3n2)cs1 (configuration not stated),8.33%
16,CCc1cc(N(C)Cc2ccno2)n2nc(C)c(C)c2n1,1.35%
17,N#Cc1c(N)nc2c(c1-c1c[nH]nc1C1CCCCC1)CC(N)CC2 (configuration not stated),-3.06%
18,CC1CN(Cc2ccccc2Cn2cccn2)CCN1C (configuration not stated),-132%
19,COc1ccc(-c2ccccc2CCN)c(OC)c1,8.95%
20,CCNC(=O)C1CCN(c2nccc(C3CCCC3)n2)C1 (configuration not stated),-5.6%
21,O=C(O)c1coc(COc2cccc3cnccc23)n1,-110%
22,CN(CCn1cnc(-c2ccccc2)c1-c1ncc[nH]1)S(C)(=O)=O,1.87%
23,Cc1csc2c(=O)n(CCN3CCC(c4ccccc4)CC3)cnc12,1.2%

row,Structure (SMILES),cytotoxicity at 10 µM
1,Cc1cc(N2CCN(C(=O)c3cnn(C(C)C)c3)CC2)nc(N)n1,-2.82%
2,CNC(=O)C1CCN(Cc2nc(-c3ccc(SC)cc3)oc2C)C1 (configuration not stated),-0.465%
3,COc1ccc(C(C(=O)O)N2CCC(O)(c3cccnc3)CC2)cc1Cl (configuration not stated),4.57%
4,Cc1ccccc1C(C(=O)O)N(C)CC1CCOCC1 (configuration not stated),3.88%
5,CCCS(=O)(=O)N1CCN(c2cc(-n3ccnc3)nc(C)n2)CC1,-1.89%
6,Cc1ccc(N2CC[C@]3(O)CCN(CCN4CCCC4=O)C[C@@H]3C2)nn1,-10.1%
7,CC(=O)Nc1ccc(-c2ccccc2CCN)cc1,3.61%
8,Cc1[nH]ccc1C(=O)N1CCN(C)C2(CCC(=O)N(C)CC2)C1 (configuration not stated),5.95%
9,CC(C(=O)NCCN1CCOCC1)n1cncn1 (configuration not stated),-2.85%
10,O=C(CCS(=O)(=O)C1CCCC1)NCc1ccccc1Cn1cncn1,-4.9%
11,Cc1nccn1-c1cc(CNC(=O)NCC2CCCO2)ccn1 (configuration not stated),-7.9%
12,CC(C)CN1CC(C(=O)NCCOc2ccc3c(c2)OCO3)CC1=O (configuration not stated),-1.39%
13,Cc1cc(C)n(C2CCCN(C(=O)c3ccc(N(C)C)nc3)C2)n1 (configuration not stated),-4.26%
14,COc1ccc(OC)c(CNCc2ccnc(N3CCOCC3)c2)c1,1.27%
15,C=C(C)CN(CC)C(=O)CN(C)C1CCc2ccccc21 (configuration not stated),-11.6%
16,Cc1nn(C)c(C)c1C1CCCN1C(=O)c1cnc2onc(C)c2c1 (configuration not stated),-8.48%
17,FC(F)(F)Cn1ccnc1CNCC1CCCN1c1cccnn1 (configuration not stated),-26.6%
18,COCCN(Cc1nc2c(cnn2C)c(=O)[nH]1)C(C)c1ccccc1 (configuration not stated),-1.47%
19,O=C(NCCN1CCCCC1)c1ccn(-c2ccc(F)cc2)n1,-8.05%
20,Cc1nc(C)n(C2CCCN(C(=O)c3ccn(C(C)C)n3)C2)n1 (configuration not stated),-22.6%
21,Cc1cnn(CC2CN(Cc3cccc(OCC(N)=O)c3)CCO2)c1 (configuration not stated),-7.18%
22,CC(C)(O)CN1CCN(C(=O)c2cc(Cl)cc3cccnc23)CC1,-7.93%
23,COc1ccc(F)cc1CN1CCCC(c2cc(C(N)=O)[nH]n2)C1 (configuration not stated),0.313%

row,Structure (SMILES),cytotoxicity at 10 µM
1,CCN1CCCC(CNC(=O)C2(c3cccc(Cl)c3)CC2)C1 (configuration not stated),-2.77%
2,COCCOc1ccccc1CNCc1c(C)nn(C)c1N(C)C,-5.65%
3,O=C(c1cc(F)ccc1F)C1CCN(C(=O)c2ccc(=O)[nH]n2)CC1,3.42%
4,CC(C)COC(C)C(=O)NCc1ccc(OC(C)C)nc1 (configuration not stated),2.12%
5,Cc1nc(CN2CCCC(N(C)Cc3cscn3)C2)no1 (configuration not stated),16.8%
6,CN1CCCC(c2ccc(N3CCOCC3)cn2)C1 (configuration not stated),-6.47%
7,CNCc1ccc([C@@H]2CN(C(C)=O)C[C@H]2C(N)=O)cc1,5.32%
8,CC(=O)N1CCN(Cc2cccs2)CC2(CC(=O)N(C)C2)C1 (configuration not stated),1.7%
9,CC(C)N1CCc2nnc(COc3cncnc3)n2CC1,2.7%
10,CN(C)C(=O)N1CCC[C@]2(C(=O)N(C)C)CN(c3ccccn3)C[C@@H]2C1,7.13%
11,CN(C)CCOCc1cncc2c1CCN(C1CCOC1)C2 (configuration not stated),9.68%
12,c1coc(CN2CCO[C@H]3[C@H](OCC4CC4)CC[C@@H]32)c1,5.22%
13,Cc1ccc(CN2CCC[C@@H]3CN(C(=O)c4ccco4)C[C@@H]32)o1,8.83%
14,c1cncc(OC[C@@H]2CCC[C@@]23CNCCO3)c1,10.5%
15,CNCCc1nc2cc(F)ccc2[nH]1,22%
16,CC(C)NC(=O)CC1CC2(CCN(CC3CC3)CC2)Oc2ccccc21 (configuration not stated),-2.42%
17,c1ccc(CN2CCc3nnc(CN4CCCCC4)n3CC2)nc1,3.73%
18,CCc1ccc(CN2C[C@@H](c3nc(C)no3)C[C@H]3OCC[C@H]32)o1,-75.8%
19,Cn1ccc(CN2CCOCC23CCNCC3)n1,6.77%
20,C=c1occc1=C1NC(c2cccc(CN3CCOCC3)c2)=NO1,-5.92%
